9 compounds from ChEMBL document CHEMBL1287763, “Antiangiogenic properties of substituted (Z)-(±)-2-(N-benzylindol-3-ylmethylene)quinuclidin-3-ol/one analogs and their derivatives” (Bioorg Med Chem Lett, 2010) can be followed below.

SMILES strings stand for the structures. Calls of active or inactive are those of the source. No cut-off for these calls is given here.

In data set [1] the test system is HUVEC. Briefly: Antiangiogenic activity against HUVEC assessed as inhibition of cell migration at 10 uM after 20 hrs by scratch assay. The data set is classed as functional, cell-based. The following applies: Homo sapiens. The gist of the method: (§1)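 Confluent HUVEC monolayers were scratched with a pipette tip and washed twice with PBS. Compound was added in HUVEC medium, and cells were incubated at 37°C for 20 h. Images were taken at 0 h (right after compound addition) and at 20 h. Migration was compared with cells not given compound.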

For data set [2], the system named is HUVEC. Briefly: Inhibition of ECTO-NOX in HUVEC assessed as reduction of WST-1 at 10 uM […]. The data set is classed as cell-based. The following applies: Homo sapiens. In a few lines: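 HUVECs were grown for 24 h after seeding, then treated for 20 h in duplicate with analog (0.5, 1, 5, 10 µM) or DMSO solvent. WST-1 reduction was then measured following the kit protocol, read as optical density at 450 nm.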

Data set [3] deals with HUVEC. Briefly: Antiangiogenic activity against HUVEC assessed as inhibition of cell migration at 25 uM after 20 hrs by scratch assay. The note with it: Homo sapiens. The data set is classed as functional, cell-based. The gist of the method: as §1
In data set [4] the test system is HUVEC. Briefly: Antiangiogenic activity against HUVEC assessed as inhibition of p70S6K1 phosphorylation at T389. The note with it: Homo sapiens. The data set is classed as functional, cell-based.
Data set [5] relates to HUVEC. As to the kind of experiment: Cytotoxicity against HUVEC assessed as cell viability at 10 uM after 6 hrs by crystal violet staining. The data set is classed as cell-based. The note with it: human.

For `O=S(=O)(c1ccccc1)n1cc(/C=C2/C(=N/O)C3CCN2CC3)c2ccccc21`, the result in the data set on HUVEC [1] and in the data set with HUVEC [3] was Active. For the same compound, the “ECTO-NOX inhibition (active/not active)” value in the data set on HUVEC [2] was “Active”. Besides, in the data set with HUVEC [4], the inhibition entry was “Active”. In the data set on HUVEC [5], the Activity entry is listed as “Non-toxic”.
For the compound `NC(=O)N/N=C1/C(=C/c2cn(S(=O)(=O)c3ccccc3)c3ccccc23)N2CCC1CC2`, the outcome in the data set with HUVEC [1] and in the data set with HUVEC [3] was Active. The “ECTO-NOX inhibition (active/not active)” value with HUVEC [2] is “inactive”.
Regarding `Cc1ccc(S(=O)(=O)n2cc(/C=C3/C(O)C4CCN3CC4)c3ccccc32)cc1` (centres undefined), the “ECTO-NOX inhibition (active/not active)” value in the data set on HUVEC [2] was “inactive”.
Take `O=C(Nc1ccccc1)OC1/C(=C/c2cn(S(=O)(=O)c3ccccc3)c3ccccc23)N2CCC1CC2` (centres undefined): the outcome in the data set on HUVEC [1] and with HUVEC [3] was Active.
With `OC1/C(=C/c2cn(Cc3cccc(F)c3)c3ccc(Br)cc23)N2CCC1CC2` (centres undefined), the result in the data set with HUVEC [1] and in the data set with HUVEC [3] was Active. Further, the Activity entry with HUVEC [5] is given as “Non-toxic”.
Turning to `O=[N+]([O-])c1ccc2c(c1)c(/C=C1/C(O)C3CCN1CC3)cn2Cc1ccccc1` (centres undefined), the result in the data set with HUVEC [1] and in the data set with HUVEC [3] was Active. For the same compound, the Activity result in the data set with HUVEC [5] is given as “Non-toxic”.
Consider `Cc1cccc(Cn2cc(/C=C3/C(O)C4CCN3CC4)c3cc(C)ccc32)c1` (centres undefined), for which the result in the data set with HUVEC [1] and with HUVEC [3] was Active. Also, in the data set with HUVEC [2], the “ECTO-NOX inhibition (active/not active)” value is “inactive”. Moreover, the Activity result in the data set on HUVEC [5] was “Non-toxic”.
In the case of `OC1/C(=C/c2cn(Cc3cccc(F)c3)c3ccccc23)N2CCC1CC2` (centres undefined), the result with HUVEC [1] and with HUVEC [3] was Active. In addition, the “ECTO-NOX inhibition (active/not active)” value with HUVEC [2] was “inactive”. In addition, in the data set with HUVEC [5], the Activity result was “Non-toxic”.
Regarding `OC1/C(=C/c2cn(Cc3ccccc3)c3ccc(Br)cc23)N2CCC1CC2` (centres undefined), the outcome in the data set on HUVEC [1] and in the data set on HUVEC [3] was Active. The “ECTO-NOX inhibition (active/not active)” value in the data set with HUVEC [2] is “inactive”. In addition, the Activity result in the data set with HUVEC [5] is listed as “Non-toxic”.
